Results from different studies.
Compare with care: the assays were run in different laboratories.
Target: Mu-type opioid receptor (OPRM1, Homo sapiens, UniProt P35372)

| SMILES | test | conditions | quantity | value |
| --- | --- | --- | --- | --- |
| Oc1ccc2c3c1O[C@H]1c4ncc(-c5ccccc5)cc4C[C@@]4(OCCCc5cccnc5)[C@@H](C2)N(CC2CC2)CC[C@]314 | cell-free assay | – | Ki | 3.96 nM |
| CC(Cc1ccccc1)NCCC(c1ccccc1)c1ccccc1 (stereo not shown) | ligand displacement, radioligand | – | IC50 | 1800 nM |
| Clc1ccc(CSc2nnc(-c3ccccn3)n2Cc2ccco2)cc1Cl | β-arrestin recruitment, agonist, imaging | – | EC50 | > 32000 nM |
| Cc1cc(O)cc(C)c1C[C@H](N)C(=O)N1Cc2ccccc2C[C@H]1C(=O)NCC(=O)NCc1ccc([N+](=O)[O-])cc1 | ligand displacement, radioligand | cell membranes | Ki | 4.5 nM |
| CC(NCCc1ccc(O)cc1)C(O)c1ccc(O)cc1 (stereo not shown) | ligand displacement | – | IC50 | 9180 nM |
| Cc1cc(O)cc(C)c1C[C@H](N)C(=O)N1Cc2ccccc2C[C@@H]1C(=O)NCC(=O)NCc1ccccc1 | ligand displacement, radioligand | cell membranes | Ki | 0.068 nM |
| COc1ccc2c(c1)[C@]13CCCC[C@@H]1[C@H](C2)N(C)CC3 | ligand displacement, radioligand | – | IC50 | 1700 nM |
| Cc1cccc(C)c1-c1cnc2c(c1)C[C@@]1(OCCCc3ccccc3)[C@H]3Cc4ccc(O)c5c4[C@@]1(CCN3CC1CC1)[C@H]2O5 | cell-free assay | – | Ki | ~200 nM |
| c1ccc([C@]2(CCN[C@H]3CCOc4ccccc43)CCOC3(CCCC3)C2)nc1 | cAMP, agonist, luciferase | – | EC50 | 1.6 nM |
| COc1ncccc1-c1cnn2ccc(N3CCN(C(=O)OC(C)C)CC3)nc12 | cell-free assay | – | IC50 | > 30000 nM |
| Cc1cc(O)cc(C)c1C[C@H](N)C(=O)N1Cc2ccccc2C[C@H]1C(=O)NCC(=O)NC(c1ccccc1)c1ccccc1 | ligand displacement, radioligand | cell membranes | Ki | 1.71 nM |
| CCCCCCCCC[C@@H]1CC(=O)NCC(=O)N[C@H](Cc2ccc(O)cc2)C(=O)NCC(=O)N[C@@H](Cc2ccccc2)C(=O)O1 | ligand displacement, radioligand | – | Ki | 6400 nM |
| COc1cc(-c2cnc3c(c2)C[C@@]2(OCCCc4ccccc4)[C@H]4Cc5ccc(O)c6c5[C@@]2(CCN4CC2CC2)[C@H]3O6)ccn1 | cell-free assay | – | Ki | < 10 nM |
